Screens (PubChem)
MT1-MMP txn act: MT1-MMP promoter reporter activation – cell-based, luciferase luminescence, primary screen; AID 750, 2007; activation factor at 10 µM; actives 0.16% (n = 86,000); HT1080 MT1-MMP promoter luciferase reporter, overnight; active compounds read high;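 active = activation factor of at least 2 for MT1-MMP transcription at 10 µM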
Candida biofilm: clotrimazole potentiators killing Candida biofilms, primary screen, with clotrimazole, Alamar Blue. C. albicans biofilm + clotrimazole. inhibition, % at 6 µM. actives 0.14% (n = 85,000). AID 834, 2007;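 active = inhibition above 20%; inactive = inhibition below 20%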;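 note: preformed 24 hr biofilms exposed to compound for 48 hr; 0% = biofilm without compound and 100% = blank killed by clotrimazole plus chlorhexidine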
Mac1 fbg enh: enhancers of CD11b/CD18 adhesion to fibrinogen, primary screen, K562 cells, luminescence. actives 0.07% (n = 93,000). activation, % at 10 µM. AID 1499, 2009. ATPlite luminescence;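 active = 10 µM primary screen giving 50% or more activity, confirmed by 40% or more on retest at that dose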
CD11b adhes inh: inhibitors of CD11b/CD18 adhesion to fibrinogen, primary screen, K562 cells, luminescence. Integrin beta-2 (Homo sapiens) + Integrin alpha-M (Homo sapiens), P05107+P11215. ATPlite luminescence; Mn2+ added to activate the integrin. inhibition, % at 10 µM. actives 0.54% (n = 93,000);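 active = primary inhibition of 50% or more at 10 µM, then 40% or more on retest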
RORa activator: activators of orphan receptor RORA, primary screen, cell-based, luminescence | Nuclear receptor ROR-alpha (Homo sapiens), P35398 | activation, % at 10 µM | CHO-K1 Gal4-RORA LBD luciferase reporter; percent increase over mock-subtracted basal signal | actives 1.5% (n = 65,000) | AID 560, 2006;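 active = activation above the mean of all tested compounds plus 3 SD, cut at about 49% in these data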;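 note: 0% = DMSO-treated RORA cells and 100% = added signal equal to DMSO minus mock-transfected cells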
Target sequence (P35398 whole entry, looked up, the tested form may be a part): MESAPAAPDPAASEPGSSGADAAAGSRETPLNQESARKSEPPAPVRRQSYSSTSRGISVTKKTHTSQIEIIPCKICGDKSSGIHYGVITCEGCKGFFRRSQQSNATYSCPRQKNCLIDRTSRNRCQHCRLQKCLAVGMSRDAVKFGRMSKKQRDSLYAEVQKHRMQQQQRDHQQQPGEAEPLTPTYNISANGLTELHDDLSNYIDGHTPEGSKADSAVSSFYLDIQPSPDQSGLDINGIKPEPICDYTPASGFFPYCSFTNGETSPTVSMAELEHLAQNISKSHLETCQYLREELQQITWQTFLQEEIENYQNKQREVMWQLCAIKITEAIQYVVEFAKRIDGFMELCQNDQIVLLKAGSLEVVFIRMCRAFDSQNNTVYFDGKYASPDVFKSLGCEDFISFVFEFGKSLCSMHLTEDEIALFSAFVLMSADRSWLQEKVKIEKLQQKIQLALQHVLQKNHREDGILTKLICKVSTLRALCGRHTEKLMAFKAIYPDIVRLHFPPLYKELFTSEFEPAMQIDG
SF-1 act: activators of human SF-1, primary screen, cell-based, CHO-K1, Gal4-SF-1 LBD, luciferase luminescence. Steroidogenic factor 1 (Homo sapiens), Q13285. CHO-K1 Gal4-SF-1 LBD luciferase reporter; % increase over DMSO SF-1-specific signal. activation, % at 10 µM. actives 1.9% (n = 65,000). AID 522, 2006;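 active = activation above the mean activation of all tested compounds plus 3 SD, cut at about 50% in these data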
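Test system: CHO-K1 cells co-transfected with Gal4 DBD–human SF-1 LBD, 5xGal4 luciferase reporter. Quantity: 4,000 cells per well. Compound: 10 µM only. Incubation: compound added 1 h post-seeding, 20 h exposure at 37 °C, 5% CO2. Detection: SteadyLite luciferase luminescence. Replication: one test per compound.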
* marks the source's active call; other numbers are inactive results; / = no result given. Most compounds without a hit are left out; they make up all but 2.2% or so of the library.

SMILES | MT1-MMP txn act | Candida biofilm | Mac1 fbg enh | CD11b adhes inh | RORa activator | SF-1 act
CC(C)CN1C(=O)c2ccc(C(=O)Nc3ccncc3)cc2C1=O | 0.9 | 7 | -3 | 82* | -12 | -16
CCCCCc1cc(O)c2c(C)cc(=O)oc2c1 | 1.1 | 0 | -7 | 43 | -21 | -3
O=S1(=O)C[C@H]2NC(=S)N(c3ccccc3)[C@H]2C1 | / | / | 0 | 5 | / | /
O=C(CCc1ccc(S(=O)(=O)N2CCOCC2)cc1)Nc1nc(COc2ccccc2)cs1 | / | / | -5 | 87* | / | /
CC(C)c1ccc(NC(=O)c2ccc(Br)o2)cc1 | 1 | 10 | / | / | / | /
Cc1c(/C=C/C(=O)c2ccc(Cl)s2)cnn1C | 2.4* | 2 | / | / | / | /
COC(=O)C(NNc1ccccc1)(NC(=O)c1cccc(F)c1)C(F)(F)F (stereo not given) | / | / | -1 | 18 | / | /
CCOC(=O)C1=C(C)OC(N)=C(C#N)C1c1ccsc1 (stereo not given) | 1.1 | 1 | -2 | 9 | -20 | 0
Cn1c2ccccc2c2ncn(CCC3=CCCCC3)c(=O)c21 | 1.5 | 9 | -4 | -1 | 48 | 51*
Cc1nn(-c2ccccc2)c(Cl)c1C(=O)N(C)c1nc(-c2ccc(F)cc2)cs1 | / | / | 1 | -23 | / | /
Cn1c(SCc2c(F)cccc2Cl)nnc1-c1cccs1 | 1.7 | 5 | 11 | -22 | 102* | 58*
CCC(=O)N1CCn2c1nc1ccccc12 | 1.1 | 10 | / | / | / | /
Cc1ccc(-c2nc3sc4c(c3c(=O)n2N)CC(C)(C)OC4)cc1 | 1.1 | 8 | -3 | -16 | / | /
O=C(CCCOc1ccccc1)N1CCN(c2ccccn2)CC1 | 0.8 | 6 | -3 | -22 | 56* | 26
Cc1cccc(-[n+]2c(C)cc(C)c3c(=O)[nH]c(=O)[nH]c32)c1 | / | / | 11 | -16 | / | /
Cc1ccc(-n2nc3c(c2NC(=O)c2c(-c4ccccc4Cl)noc2C)CSC3)cc1 | 1.1 | 2 | 72* | 1 | -27 | -3
Cc1ccc(OC(=O)c2ccc(S(=O)(=O)N(C)C)cc2)c(-n2nc3ccccc3n2)c1 | / | / | -3 | 2 | / | /
c1ccc(CCc2nc(-c3ccccc3)no2)cc1 | 1.3 | 1 | / | / | / | /
CNC(=O)[C@H](C)/C=C/C(NC(=O)OCc1ccccc1)c1ccc(C(=O)OC)cc1 (stereo not given in full) | 1.2 | / | / | / | / | /
COc1ccc2oc(=O)c(-c3nc(C)cs3)cc2c1 | 1.3 | 6 | 41 | 10 | 12 | 54*
COC(=O)[C@@]1(Cc2ccccc2)[C@H]2c3cc(C(=O)N(C)C)n(Cc4cc(C)n(C)n4)c3C[C@H]2CN1C(=O)c1ccccc1 | 1 | / | / | / | / | /
Cc1ccc(S(=O)(=O)c2c(C)nn(C(C)(C)C)c2OC(=O)c2ccco2)cc1 | 1.2 | -2 | -9 | 61 | -9 | -7
CCN(CC)c1ccc(NC(=O)C2CC3CCC2C3)cc1 (stereo not given) | 1.7 | 1 | 0 | 4 | 55* | 50
CN1CCN(Cc2ccc(OCc3ccccc3)cc2)CC1 | 1.5 | 1 | -1 | 2 | 22 | 17
COC(=O)c1sc(NC(=O)c2cc3c(s2)CCCC3)nc1C | 1.3 | 7 | 4 | -37 | 43 | 18
SMILES | MT1-MMP txn act | Candida biofilm | Mac1 fbg enh | CD11b adhes inh | RORa activator | SF-1 act
Cc1ccc(S(=O)(=O)Nc2cccnc2)cc1 | 1 | -1 | / | / | / | /
CCOC(=O)c1[nH]c2cc(OC)c(OC)cc2c1N | 1.1 | 3 | -1 | 12 | / | /
CCOC(=O)c1ccc(Oc2cc(C)nc(SC)n2)cc1 | 0.8 | -4 | / | / | 57* | 31
CC(=O)C(C)Oc1ccc2c3c(c(=O)oc2c1)CCCCC3 (stereo not given) | 1.9 | 7 | 1 | -15 | 20 | 54*
Nc1c(C(=O)c2ccc(Cl)cc2)sc2nc3c(cc12)CCC3 | / | / | -5 | -4 | / | /
Fc1cccc2sc(N3CCCCC3)nc12 | 1.4 | 0 | 1 | -34 | 33 | 73*
Fc1ccc(NCc2cn3ccccc3n2)cc1 | 1.5 | 3 | -3 | 9 | 20 | 47
COc1ccc(OC2C(=O)N(Cc3ccc4c(c3)OCO4)C2c2sccc2C)cc1 (stereo not given) | / | / | -2 | 17 | / | /
CCC(=O)Oc1ccc2ccccc2c1CNC(=O)c1ccccc1 | / | / | 2 | 2 | / | /
O=C(O)c1cccc(OCc2ccccc2Cl)c1 | 1.3 | / | -2 | -13 | 24 | 80*
c1ccc(-c2noc(C34CC5CC(CC(C5)C3)C4)n2)nc1 | 1.4 | 3 | 0 | -2 | 42 | 86*
CCS(=O)(=O)c1ccc2oc(Nc3ccccc3C)nc2c1 | 1.4 | 2 | -2 | -13 | 30 | 66*
Cn1cc(S(=O)(=O)N2CCN(C(=O)c3ccco3)CC2)c(=O)n(C)c1=O | 1.2 | 20* | -3 | 6 | -4 | -15
O=C1C2CCCN2c2ccc(S(=O)(=O)N3CCOCC3)cc2N1Cc1cccc(C(F)(F)F)c1 (stereo not given) | / | / | 142* | 1 | / | /
Cc1ccc(Oc2ccc(NC(=O)c3ccco3)cc2)cc1 | 1.4 | 8 | -1 | 20 | 46 | 73*
O=C(Nc1ccc(Oc2ncccn2)cc1)c1ccco1 | 1.1 | 7 | / | / | 13 | 10
O=C(COc1cccc2ccccc12)Nc1nc2ccccc2[nH]1 | 1.1 | 7 | 4 | 0 | / | /
O=C(Nc1ccc(Cl)c(Cl)c1)N1CC=CCC1 | 1.9 | 10 | -4 | 4 | 58* | 55*
Cc1ccc(-c2nnc(SCC(=O)N3CCCC3)o2)cc1 | 1.3 | 7 | -1 | -11 | 22 | 13
O=C(NCCC1=CCCCC1)c1cnc2n(c1=O)CCS2 | 1.7 | 5 | / | / | 34 | 51*
CCOc1ccc(NC(=O)c2ccccc2CO)cc1 | 1.6 | 7 | 2 | 6 | 51* | 71*
COc1ccc(-n2cc(-c3ccc(C)cc3)[n+]3c2SCC3)cc1 | / | / | -1 | 43 | / | /
CC(=O)c1ccc(NC(=O)c2cccs2)cc1 | 1.3 | 5 | -2 | -10 | / | /
CCN=c1scc(C)n1/N=C/c1ccsc1 | 1.5 | -7 | -2 | -1 | 69* | 70*
Cc1ccc2[nH]c(-c3cccc(N)c3)cc2c1 | 1.3 | 7 | 0 | 3 | 55* | 51*
CN(C)C(=O)COC(=O)c1ccccc1Nc1ccc(SC(F)F)cc1 | / | / | 5 | 38 | / | /
Cc1c(C)c2c(C)[nH]nc2oc1=O | 2.3* | 8 | 0 | 25 | -5 | 16
